For 25 molecules, Activity, MIC and MBC results are on record in ChEMBL document CHEMBL2413051, “Antibacterial activity of quinoxalines, quinazolines, and 1,5-naphthyridines” (2013).

Experiment [1] has as its target T1, Cell division protein FtsZ (Staphylococcus aureus) (UniProt P0A031).
T1 sequence (whole entry): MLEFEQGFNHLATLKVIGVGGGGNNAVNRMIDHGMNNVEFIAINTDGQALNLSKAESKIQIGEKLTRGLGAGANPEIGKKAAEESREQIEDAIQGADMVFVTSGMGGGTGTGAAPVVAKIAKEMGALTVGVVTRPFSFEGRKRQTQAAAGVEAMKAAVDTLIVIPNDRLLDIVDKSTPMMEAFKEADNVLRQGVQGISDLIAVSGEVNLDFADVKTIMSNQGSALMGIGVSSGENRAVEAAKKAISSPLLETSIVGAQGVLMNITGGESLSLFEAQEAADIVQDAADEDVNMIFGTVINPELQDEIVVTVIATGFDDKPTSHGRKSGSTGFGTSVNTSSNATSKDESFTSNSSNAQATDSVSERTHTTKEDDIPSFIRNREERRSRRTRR
In words: Stimulation of purified Staphylococcus aureus FtsZ polymerization at 40 ug/ml by microtiter plate based light-scattering assay in presence of 10 mM depolymerizing agent GDP.

Experiment [2] relates to Enterococcus faecalis. In words: microbe, parasite or virus in culture. In kind it is functional. As to conditions: ATCC 19433.
Experiment [3] deals with Staphylococcus aureus. As to the kind of experiment: microbe, parasite or virus in culture. It counts as functional. As to conditions: 8325-4.
Experiment [4] concerns Staphylococcus aureus. As to the kind of experiment: microbe, parasite or virus in culture. The note with it: ATCC 33591. In kind it is functional.
Experiment [5] has as its system Enterococcus faecalis. As to the kind of experiment: microbe, parasite or virus in culture. In kind it is functional. The note with it: ATCC 51575.
The subject of experiment [6] is Staphylococcus aureus. As to the kind of experiment: Bactericidal activity against methicillin-sensitive Staphylococcus aureus 8325-4. It counts as functional. The method in brief: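 MBC against MSSA strain 8325-4, determined per a previously described method; paired MIC by CLSI broth microdilution, MIC being lowest concentration giving ≥90% growth inhibition.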

Experiment [7] concerns Staphylococcus aureus. In words: Bactericidal activity against methicillin-resistant Staphylococcus aureus ATCC 33591. In kind it is functional.

SMILES strings stand for the structures. In brackets after ≈: the same amount, converted by molar mass. Activity calls are given as the source filed them. No cut-off for these calls is given here.

On to `COC(=O)c1cc(-c2ccc(C(C)(C)C)cc2)cc(-c2cnc3ccccc3n2)c1`, for which the result in experiment [1] was Active. Moreover, the MIC in experiment [2], in experiment [3], in experiment [4] and in experiment [5] was over 64 µg/mL each time.
Consider `CC(C)(C)c1ccc(-c2ncnc3c(CN)cccc23)cc1`, for which the result in experiment [1] was Active. Besides, the MIC in experiment [2] was 64 µg/mL (≈ 220 µM); in experiment [3], 32 µg/mL (≈ 110 µM); in experiment [4] it was 64 µg/mL (≈ 220 µM); in experiment [5], 64 µg/mL (≈ 220 µM).
For `CC(C)(C)c1ccc(-c2cc(C(=O)NCCN)cc(-c3cnc4ccccc4n3)c2)cc1`, the outcome in experiment [1] was Active. Further, the MIC is 8 µg/mL (≈ 18.8 µM) in experiment [2], 4 µg/mL (≈ 9.42 µM) in experiment [3], 4 µg/mL (≈ 9.42 µM) in experiment [4] and 8 µg/mL (≈ 18.8 µM) in experiment [5].
As for `CC(C)(C)c1ccc(-c2cc(C(N)=O)cc(-c3cnc4ccccc4n3)c2)cc1`, in experiment [1], the outcome was Active. The MIC in experiment [2], in experiment [3], in experiment [4] and in experiment [5] was over 64 µg/mL throughout.
With `C[n+]1ccnc2ccccc21.[I-]`, the result in experiment [1] was Active. For the same molecule, the MIC was over 64 µg/mL in experiment [2], 32 µg/mL in experiment [3], over 64 µg/mL in experiment [4] and over 64 µg/mL in experiment [5].
For `CC(C)(C)c1ccc(-c2ccnc3c(CN)ccnc23)cc1`, in experiment [1], the result was Active. The MIC in experiment [2], in experiment [3], in experiment [4] and in experiment [5] was over 64 µg/mL in each case.
As to `C[n+]1cc(-c2ccccc2)nc2ccccc21.[I-]`, in experiment [1], the result was Active. Besides, the MIC was 32 µg/mL in experiment [2], 4 µg/mL in experiment [3], 8 µg/mL in experiment [4] and over 64 µg/mL in experiment [5].
Consider `CC(C)(C)c1cccc(-c2cnc3ccccc3n2)c1`, for which the outcome in experiment [1] was Active. Also, the MIC in experiment [2], in experiment [3], in experiment [4] and in experiment [5] was over 64 µg/mL in each case.
On to `CC(C)(C)c1ccc(-c2cnc3ccccc3n2)cc1`, for which the outcome in experiment [1] was Active. For the same molecule, the MIC in experiment [2], in experiment [3], in experiment [4] and in experiment [5] was over 64 µg/mL in each case.
Consider `CN(C)[C@@H]1C(O)=C(C(N)=O)C(=O)[C@@]2(O)C(O)=C3C(=O)c4c(O)cccc4[C@@](C)(O)[C@H]3C[C@@H]12` [TETRACYCLINE], for which the MIC was 0.5 µg/mL (≈ 1.13 µM) in experiment [2], 0.06 µg/mL (≈ 0.135 µM) in experiment [3], 64 µg/mL (≈ 144 µM) in experiment [4] and over 64 µg/mL in experiment [5].
For the molecule `CC(C)(C)c1ccc(-c2cccc3c(CNC(=N)N)ncnc23)cc1`, the result in experiment [1] was Active. The MIC is over 64 µg/mL in experiment [2], 16 µg/mL (≈ 48 µM) in experiment [3], 64 µg/mL (≈ 192 µM) in experiment [4] and over 64 µg/mL in experiment [5].
Consider `CCC[C@@H]1C[C@@H](C(=O)N[C@@H]([C@H]2O[C@H](SC)[C@H](O)[C@@H](O)[C@H]2O)[C@H](C)Cl)N(C)C1` [CLINDAMYCIN], for which the MIC in experiment [2] is 2 µg/mL (≈ 4.71 µM); in experiment [3], 0.03 µg/mL (≈ 0.0706 µM); in experiment [4], over 64 µg/mL; in experiment [5] it was over 64 µg/mL.
`C[n+]1cc(-c2cc(C(N)=O)cc(-c3ccc(C(C)(C)C)cc3)c2)nc2ccccc21.[I-]`: the outcome in experiment [1] was Active. Besides, the MIC was found to be 4 µg/mL in experiment [2], 2 µg/mL in experiment [3], 2 µg/mL in experiment [4] and 4 µg/mL in experiment [5].
Turning to `Cc1onc(-c2ccccc2)c1C(=O)N[C@@H]1C(=O)N2[C@@H]1SC(C)(C)[C@@H]2C(=O)O` [OXACILLIN], the MIC was 8 µg/mL (≈ 19.9 µM) in experiment [2], 0.06 µg/mL (≈ 0.149 µM) in experiment [3], over 64 µg/mL in experiment [4] and over 64 µg/mL in experiment [5].
Take `C[n+]1cc(-c2cccc(F)c2)nc2ccccc21.[I-]`: the outcome in experiment [1] was Active. Further, the MIC was found to be 32 µg/mL in experiment [2], 2 µg/mL in experiment [3], 4 µg/mL in experiment [4] and 32 µg/mL in experiment [5].
For the molecule `c1ccc(-c2cnc3ccccc3n2)cc1`, the result in experiment [1] was Active. The MIC in experiment [2], in experiment [3], in experiment [4] and in experiment [5] was over 64 µg/mL throughout.
`Fc1cccc(-c2cnc3ccccc3n2)c1`: the result in experiment [1] was Active. Besides, the MIC in experiment [2], in experiment [3], in experiment [4] and in experiment [5] was over 64 µg/mL throughout.
In the case of `c1ccc(-c2cccc(-c3cnc4ccccc4n3)c2)cc1`, in experiment [1], the result was Active. For the same molecule, the MIC in experiment [2], in experiment [3], in experiment [4] and in experiment [5] was over 64 µg/mL in each case.
Consider `CC(=N)NCc1cccc2c(-c3ccc(C(C)(C)C)cc3)ncnc12`, for which, in experiment [1], the outcome was Active. Further, the MIC in experiment [2] is 64 µg/mL (≈ 193 µM); in experiment [3], 32 µg/mL (≈ 96.3 µM); in experiment [4], 64 µg/mL (≈ 193 µM); in experiment [5], 64 µg/mL (≈ 193 µM).
For `c1ccc2nccnc2c1` [QUINOXALINE], the outcome in experiment [1] was Active. Further, the MIC in experiment [2], in experiment [3], in experiment [4] and in experiment [5] was over 64 µg/mL in each case.
The term MBC denotes the lowest tested concentration that kills the bacteria rather than only halting them. A low value points to more potent killing. In experiment [6], `CC[C@H]1OC(=O)[C@H](C)[C@@H](O[C@H]2C[C@@](C)(OC)[C@@H](O)[C@H](C)O2)[C@H](C)[C@@H](O[C@@H]2O[C@H](C)C[C@H](N(C)C)[C@H]2O)[C@](C)(O)C[C@@H](C)C(=O)[C@H](C)[C@@H](O)[C@]1(C)O` [ERYTHROMYCIN] gave an MBC of 32 µg/mL (≈ 43.6 µM). The MIC in experiment [2] is 1 µg/mL (≈ 1.36 µM); in experiment [3] it was 0.13 µg/mL (≈ 0.177 µM); in experiment [4] it was over 64 µg/mL; in experiment [5], over 64 µg/mL.
`C[n+]1cc(-c2cc(C(=O)NCCO)cc(-c3ccc(C(C)(C)C)cc3)c2)nc2ccccc21.[I-]`: the outcome in experiment [1] was Active. Moreover, the MIC worked out at 8 µg/mL in experiment [2], 4 µg/mL in experiment [3], 4 µg/mL in experiment [4] and 8 µg/mL in experiment [5].
For the molecule `CN[C@H](CC(C)C)C(=O)N[C@H]1C(=O)N[C@@H](CC(N)=O)C(=O)N[C@H]2C(=O)N[C@H]3C(=O)N[C@H](C(=O)N[C@H](C(=O)O)c4cc(O)cc(O)c4-c4cc3ccc4O)[C@H](O)c3ccc(c(Cl)c3)Oc3cc2cc(c3O[C@@H]2O[C@H](CO)[C@@H](O)[C@H](O)[C@H]2O[C@H]2C[C@](C)(N)[C@H](O)[C@H](C)O2)Oc2ccc(cc2Cl)[C@H]1O` [VANCOMYCIN], the MBC in experiment [6] was 1 µg/mL (≈ 0.69 µM); in experiment [7] it was 4 µg/mL (≈ 2.76 µM). In addition, the MIC is 1 µg/mL (≈ 0.69 µM) in experiment [2] and over 64 µg/mL in experiment [5].
As for `COC(=O)c1cc(-c2ccc(C(C)(C)C)cc2)cc(-c2c[n+](C)c3ccccc3n2)c1.[I-]`, the result in experiment [1] was Active. Further, the MIC in experiment [2] was 4 µg/mL; in experiment [3], 1 µg/mL; in experiment [4], 1 µg/mL; in experiment [5], 4 µg/mL.
With `CC(C)(C)c1ccc(-c2cc(C(=O)NCCO)cc(-c3cnc4ccccc4n3)c2)cc1`, in experiment [1], the result was Active. In addition, the MIC in experiment [2], in experiment [3], in experiment [4] and in experiment [5] was over 64 µg/mL in each case.
